# High-throughput results deposited in PubChem by several laboratories.
# Rows were chosen to be rich in hits. Some 2.1% of all compounds tested hit in one or more screens of this group.
# GSTO1 counter – counter-screen for RBBP9 inhibitors: inhibitors of human GSTO1; AID 1974; inhibition, % at 5.96 µM; P78417; 300,000 tested, 1.1% active; recombinant GSTO1, activity-based probe fluorescence polarization;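 active = inhibition above the campaign mean inhibition plus 3 SD, cut at about 35% in these data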;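 note: 0% = GSTO1-1 with DMSO and 100% = wells lacking GSTO1-1 enzyme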
# Target sequence (P78417 whole entry, looked up): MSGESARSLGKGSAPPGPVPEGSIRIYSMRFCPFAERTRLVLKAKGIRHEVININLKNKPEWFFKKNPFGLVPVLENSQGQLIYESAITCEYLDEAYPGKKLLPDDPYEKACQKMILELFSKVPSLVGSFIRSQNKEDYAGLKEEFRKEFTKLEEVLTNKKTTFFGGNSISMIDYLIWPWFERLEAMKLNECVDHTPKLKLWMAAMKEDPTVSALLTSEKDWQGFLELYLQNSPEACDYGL
# Apaf1 inhib – inhibitors of human Apaf-1 apoptosome; 330,000 tested, 0.71% active; inhibition, % at 20 µM; reconstituted apoptosome caspase-3 activity, DEVD-Rh110 fluorescence; AID 489030; active = inhibition of at least 40% at 20 µM;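 note: plate controls were DMSO wells for no effect and DEVD-CHO caspase inhibitor wells for full effect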
#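 Medium: Hepes buffer, pH 7.5 / System: biochemical Apaf-1 apoptosome reconstitution / Measured by: Rh110 fluorescence, excitation 480 nm, emission 540 nm / Times: compound with Apaf-1, dATP, procaspase-3 30 min, then 50 min reaction, room temperature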
# TDP2 absorb – TDP2 (human) inhibition, absorbance primary screen; O95551; recombinant TDP2, T5PNP hydrolysis, p-nitrophenol absorbance 415 nm; inhibition, % at 12.8 µM; 370,000 tested, 0.34% active; AID 720702;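 active = inhibition above the mean of all tested compounds plus 3 SD, set per campaign, cut at about 25% in these data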;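 note: 0% = DMSO with enzyme and 100% = buffer with substrate but no TDP2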
#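 System: recombinant human TDP2 / Amount: 120 nM TDP2 per well / Also added: 5 mM T5PNP chromogenic substrate / Doses: 12.8 µM single point, 1% DMSO / Incubation: 2 h at 37 °C / Detection: p-Nitrophenol epi absorbance / Evaluation: % inhibition relative to enzyme-containing and enzyme-free wells / Repeats: singlicate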
# PP1 inh – blocks human PP1-alpha phosphatase, a PP5 counter-screen; P62136; purified PP1alpha, OMFP fluorescence; inhibition, % at 6.7 µM; 320,000 tested, 0.9% active; AID 2235;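 active = inhibition above the mean inhibition of all tested compounds plus 3 SD, computed separately for each screening campaign, cut at about 15% in these data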
# PP5 inh – blocks human protein phosphatase 5 activity. inhibition, % at 6.7 µM. purified PP5c, OMFP substrate fluorescence. 320,000 tested, 0.18% active. P53041;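 active = inhibition above the campaign's mean inhibition across all tested compounds plus 3 SD, cut at about 9.5% in these data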;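 note: 0% = DMSO only and 100% = 100 µM cantharidin control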
# PP1 inh confirm – human PP1 phosphatase inhibition, confirmation | shares compounds with PP1 inh | AID 2358 | purified PP1alpha, OMFP substrate fluorescence | inhibition, % at 6.7 µM | 1,900 tested, 52% active;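 active = mean PP1 inhibition above a set limit taken from the earlier primary screen, cut at about 15% in these data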
# PP5 inh counter – PP5 phosphatase inhibition, counter-screen for PP1 inhibitors. shares compounds with PP1 inh. purified PP5c, OMFP fluorescence. inhibition, % at 6.7 µM. 1,900 tested, 4% active;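 active = mean PP5 inhibition over triplicate wells above about 9.5% taken from the earlier PP1 screen, limit read from the data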
# Numbers without * were called inactive; . = no result shown.
SMILES,GSTO1 counter,Apaf1 inhib,TDP2 absorb,PP1 inh,PP5 inh,PP1 inh confirm,PP5 inh counter
Cc1ccc(C)c(S(=O)(=O)N2CCN(c3nc(-c4cccnc4)nc4ccccc34)CC2)c1,.,26,3,19*,2,18*,1
COC(=O)[C@H]1C[C@@]2(N3CCCC3)c3ccccc3N(C(=O)OC(C)(C)C)[C@H]2N1C(=O)OC(C)(C)C,.,.,2,.,.,.,.
Cc1ccc(/C=N/n2c(-c3ccc(Cl)cc3)n[nH]c2=S)s1,7,10,-5,20*,2,10,-4
CC(C)(C)C(=O)N1CCN(c2ccc([N+](=O)[O-])c(-n3nc(-c4ccccc4)c4ccccc4c3=O)c2)CC1,3,14,-4,22*,3,11,5
CC(=O)CC[C@@H]1CC[C@]2(CCCN(S(C)(=O)=O)C2)O1,.,.,-2,.,.,.,.
O=C(C1=C[C@@H]2[C@H]3C(=O)N(c4ccccc4Cl)C(=O)[C@H]3[C@@H](C(=O)c3ccc(Cl)cc3)N2C=C1)c1ccccc1,20,11,.,23*,3,18*,4
C#CCOCCOCCOCCNc1nc(N2CCN(C(=O)[C@H]([C@@H](C)CC)n3cc(CCC(=O)O)nn3)CC2)nc(N2CCN(C(=O)[C@H](CCCCN)n3cc(CCC(=O)O)nn3)CC2)n1,.,.,5,.,.,.,.
CCCCCC(=O)Cc1cc(O)cc2c1C(=O)Oc1cc(O)c(C(=O)O)c(CCCCC)c1O2,4,19,.,29*,7,38*,3
CCCCN(C=O)c1c(CC)nc2ccc(C(=O)Nc3cc(-c4ccccc4)ccc3OC)cn12,.,.,-11,.,.,.,.
Cc1ccc(S(=O)(=O)N2[C@@H](c3ccc(F)cc3)C(C(=O)O)=CC[C@H]2c2ccc(C(C)C)cc2)cc1,-30,21,-14,19*,4,12,3
O=C(O)CCC(=O)N1N=C(c2cccs2)CC1c1cn(-c2ccccc2)nc1-c1ccccc1 (centres undefined),0,27,4,15,-8,.,.
COc1nc(-c2ccccc2)ccc1-c1noc(COc2ccccc2)n1,5,24,10,19*,1,15,-1
Cc1cc(C)n2nc(C(=O)N/N=C/c3cccc(Cl)c3)nc2n1,-7,3,7,18*,0,0,-2
COC(=O)[C@]12C[C@H](CC(=O)NCc3ccc(C)o3)C(=O)N(CCC3=CCCCC3)C1=C[C@H](COCc1ccccc1)O[C@@H]2C,.,.,0,.,.,.,.
O=C(NCCN1CCOCC1)c1ccncc1,-2,1,-6,2,1,.,.
C#CCOCCOCCOCCNc1nc(N2CCN(C(=O)CCCCCCCCCCNC(=O)[C@H]([C@@H](C)CC)n3cc(CCCCN=C(N)N)nn3)CC2)nc(N2CCN(C(=O)CCCCCCCCCCNC(=O)[C@@H]([C@H](C)O)n3cc(C)nn3)CC2)n1,1,45*,.,56*,2,47*,1
Cc1noc(C)c1S(=O)(=O)NC(=O)C1(C)CCN1C(=O)C1(c2ccc(Cl)cc2)CC1 (centres undefined),.,.,-2,.,.,.,.
Cc1c(N=Cc2c(O)n(C3CCCCC3)c(=O)[nH]c2=O)c(=O)n(-c2ccccc2)n1C,-1,-2,1,-3,-3,.,.
O=C(Nc1nc2ccccc2[nH]1)c1cccs1,3,2,8,-1,4,.,.
O=C(O)c1cc(-c2ccc(N3CCOCC3)cc2)nn1-c1ccc(F)cc1F,9,-2,5,24*,2,27*,-3
Cc1cccc(NC(=O)CN2C(=O)N/C(=C/c3ccc(C)s3)C2=O)c1,-13,-2,-2,21*,1,6,-6
Cc1ccc(C2=NN(C(=O)CCC(=O)O)C(c3cn(-c4ccccc4)nc3-c3ccc(C)cc3)C2)cc1 (centres undefined),-7,30,-1,20*,8,23*,2
Cc1ccc(Nc2ccccc2)cc1,5,2,-1,-4,2,.,.
CC(=O)NC(c1ccc(C)cc1)c1cc([N+](=O)[O-])c2cccnc2c1O (centres undefined),-13,15,-11,19*,6,21*,3
COc1ccc(/C=N\NC(=O)c2cc(O)c(O)c(O)c2)cc1COc1ccc(C(=O)OCC(C)C)cc1,26,26,-17,27*,7,25*,0
Cc1ccc(S(=O)(=O)NCc2ccccc2)cc1C(=O)N1CCCCC1,7,9,-1,-4,2,.,.
COc1ccc(Sc2cccc3c2S(=O)(=O)N([C@H](C)c2ccccc2)C[C@@H](COCc2ccccc2)O3)cc1OC,.,.,-3,.,.,.,.
